{"data": "Results gathered from unrelated publications", "target": "Ephrin type-B receptor 1 (EPHB1, Homo sapiens, UniProt P54762)", "One construct used (P54762 18-984)": "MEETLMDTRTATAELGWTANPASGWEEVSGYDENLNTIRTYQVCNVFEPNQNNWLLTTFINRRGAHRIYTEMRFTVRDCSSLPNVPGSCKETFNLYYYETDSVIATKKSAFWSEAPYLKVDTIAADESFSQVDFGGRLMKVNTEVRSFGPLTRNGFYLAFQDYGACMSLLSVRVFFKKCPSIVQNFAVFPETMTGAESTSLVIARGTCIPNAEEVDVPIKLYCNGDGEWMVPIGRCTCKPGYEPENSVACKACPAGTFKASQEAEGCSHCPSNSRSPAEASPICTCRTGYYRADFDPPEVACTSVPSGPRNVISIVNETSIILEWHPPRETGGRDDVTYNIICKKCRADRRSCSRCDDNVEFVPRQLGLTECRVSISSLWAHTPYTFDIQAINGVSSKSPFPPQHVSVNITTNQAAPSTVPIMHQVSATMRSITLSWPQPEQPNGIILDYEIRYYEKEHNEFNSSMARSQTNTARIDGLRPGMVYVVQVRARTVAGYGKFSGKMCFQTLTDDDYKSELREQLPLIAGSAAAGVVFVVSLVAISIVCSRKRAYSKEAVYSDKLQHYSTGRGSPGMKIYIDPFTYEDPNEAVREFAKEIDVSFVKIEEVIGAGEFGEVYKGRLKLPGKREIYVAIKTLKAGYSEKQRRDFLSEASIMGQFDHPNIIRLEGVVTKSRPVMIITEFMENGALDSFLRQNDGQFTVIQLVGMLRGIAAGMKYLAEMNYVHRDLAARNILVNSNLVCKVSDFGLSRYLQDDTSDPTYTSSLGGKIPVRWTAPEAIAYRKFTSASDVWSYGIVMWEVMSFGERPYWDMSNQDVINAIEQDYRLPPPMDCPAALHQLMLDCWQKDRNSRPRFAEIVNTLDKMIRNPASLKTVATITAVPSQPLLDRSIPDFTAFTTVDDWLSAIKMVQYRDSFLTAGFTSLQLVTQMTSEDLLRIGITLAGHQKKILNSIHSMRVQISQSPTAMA", "note": "Lines come from different studies, so protocols differ."}
{"Compound": "CCN(CC)CCNC(=O)c1c(C)[nH]c(/C=C2\\C(=O)Nc3ccc(F)cc32)c1C", "assay": "enzyme activity, inhibitor", "conditions": "0.3 µM", "quantity": "inhibition", "value": "34%"}
{"Compound": "COc1cc2ncnc(Nc3ccc(Oc4ccccc4)cc3C)c2cc1OC", "assay": "enzyme activity, inhibitor", "conditions": "1 µM", "quantity": "inhibition", "value": "6%"}
{"Compound": "CCN(CC)c1ccc(C2=NNC(=O)CC2C)cc1[N+](=O)[O-] (centres unmarked)", "assay": "enzyme activity, inhibitor", "conditions": "10 µM", "quantity": "remaining activity", "value": "97%"}
{"Compound": "COc1cc(Nc2cnc(C#N)c(O[C@H](C)CN(C)C)n2)ncc1-c1cnn(C)c1", "assay": "enzyme activity, inhibitor, radiometric", "conditions": "1 µM", "quantity": "remaining activity", "value": "100%"}
{"Compound": "Cc1ccc(Nc2nccc(N(C)c3ccc4c(C)n(C)nc4c3)n2)cc1S(N)(=O)=O", "assay": "enzyme activity, inhibitor", "conditions": "10 µM", "quantity": "inhibition", "value": "63%"}
{"Compound": "O=C(NS(=O)(=O)c1ccc(NCC2CCOCC2)c([N+](=O)[O-])c1)c1ccc(N2CCN(Cc3ccc(C(F)(F)F)cc3-c3ccc(Cl)cc3)CC2)cc1Oc1cnc2[nH]ccc2c1", "assay": "cell-free assay, competition with immobilised ligand", "conditions": "1 µM", "quantity": "remaining binding", "value": "100%"}
{"Compound": "FC(F)c1nc2ccccc2n1-c1nc(N2CCOCC2)nc(N2CCOCC2)n1", "assay": "enzyme activity, inhibitor", "conditions": "10 µM", "quantity": "remaining activity", "value": "96%"}
{"Compound": "C#Cc1cccc(Nc2ncnc3cc(OCCOC)c(OCCOC)cc23)c1", "assay": "cell-free assay", "conditions": "0.5 µM", "quantity": "remaining signal", "value": "100%"}
{"Compound": "Cc1cc(NC(=O)c2cccc3cc(-c4cccc5[nH]nc(N)c45)ccc23)ccc1F", "assay": "enzyme activity, inhibitor", "conditions": "0.1 µM", "quantity": "activity vs control", "value": "127%"}
{"Compound": "O=C(O)[C@H]1[C@H](Cn2nnc3ccccc3c2=O)CC[C@@H]1C(=O)c1ccc(OCCC2CCOCC2)cc1", "assay": "cell-free assay, competition with immobilised ligand", "conditions": "1 µM", "quantity": "remaining binding", "value": "100%"}
{"Compound": "COc1cc(/C=C/C(=O)CC(=O)/C=C/c2ccc(O)c(OC)c2)ccc1O", "assay": "enzyme activity, inhibitor", "conditions": "1 µM", "quantity": "activity vs control", "value": "100%"}
{"Compound": "O=C1NC(=O)c2cc(Nc3ccc(F)cc3)c(Nc3ccc(F)cc3)cc21", "assay": "cell-free assay", "conditions": "0.5 µM", "quantity": "remaining signal", "value": "103%"}
{"Compound": "O=C(NC[C@@H]1[C@H]2CN(C(=O)OCc3cc(C(F)(F)F)cc(C(F)(F)F)c3)C[C@@H]12)c1ccc2[nH]nnc2c1", "assay": "cell-free assay, competition with immobilised ligand", "conditions": "1 µM", "quantity": "remaining binding", "value": "100%"}
{"Compound": "O=C1Nc2ccc(Cl)cc2C1=Cc1cc(Cl)c(O)c(Cl)c1", "assay": "cell-free assay", "conditions": "0.5 µM", "quantity": "remaining signal", "value": "91%"}
{"Compound": "COc1cc(-c2cc(-c3ccc(N4CCNCC4)cc3)cnc2C)cc(OC)c1OC", "assay": "enzyme activity, inhibitor", "conditions": "0.1 µM", "quantity": "inhibition", "value": "5%"}
{"Compound": "Cc1ccc(NC(=O)c2ccc(C)c(C(F)(F)F)c2)cc1C#Cc1nn(C2CCC(O)CC2)c2ncnc(N)c12 (centres unmarked)", "assay": "cell-free assay", "conditions": "10 µM", "quantity": "remaining signal", "value": "-1%"}
{"Compound": "CCCS(=O)(=O)Nc1ccc(F)c(C(=O)c2c[nH]c3ncc(-c4ccc(Cl)cc4)cc23)c1F", "assay": "enzyme activity, inhibitor", "conditions": "1 µM", "quantity": "inhibition", "value": "< 10%"}
{"Compound": "COc1cc(Cl)c(C(=O)N[C@@H](CN[C@H]2CC[C@@H](N)CC2)Cc2ccc(C#N)cc2)cc1-c1ccc(CN[C@H](C)c2ccc(C)cc2)o1", "assay": "enzyme activity, inhibitor", "conditions": "1 µM", "quantity": "remaining activity", "value": "122%"}
{"Compound": "Cn1c(=O)n(-c2ccc(C(C)(C)C#N)cc2)c2c3cc(-c4cnc5ccccc5c4)ccc3ncc21", "assay": "enzyme activity, inhibitor", "conditions": "10 µM", "quantity": "remaining activity", "value": "133%"}
{"Compound": "CNCc1ccccc1-c1csc([C@@H](C)Nc2nc(C)nc3cc(OC)c(OC)cc23)c1", "assay": "cell-free assay, competition with immobilised ligand", "conditions": "1 µM", "quantity": "remaining binding", "value": "100%"}
{"Compound": "Cc1ccc(C(=O)Nc2ccc(CN3CCN(C)CC3)c(C(F)(F)F)c2)cc1C#Cc1cnc2cccnn12", "assay": "cell-free assay", "conditions": "23.5 nM", "quantity": "remaining signal", "value": "29%"}
{"Compound": "CC(=O)c1c(NS(C)(=O)=O)c2cc(-c3ccc(Cl)cc3)c(-c3ccc(Cl)cc3Cl)nc2n(C)c1=O", "assay": "cell-free assay, competition with immobilised ligand", "conditions": "1 µM", "quantity": "remaining binding", "value": "100%"}
{"Compound": "CS(=O)(=O)CCNCc1ccc(-c2ccc3ncnc(Nc4ccc(OCc5cccc(F)c5)c(Cl)c4)c3c2)o1", "assay": "cell-free assay", "conditions": "0.5 µM", "quantity": "remaining signal", "value": "104%"}
{"Compound": "C[C@@H]1CN(c2cc(-c3n[nH]c4ccc(OC5(C)CC5)cc34)ncn2)C[C@H](C)O1", "assay": "cell-free assay, competition with immobilised ligand", "conditions": "0.1 µM", "quantity": "remaining binding", "value": "83%"}
{"Compound": "O=C(Nc1cnn(-c2csc(C(=O)NC3COC3)c2)c1)Nc1ccccc1Cl", "assay": "enzyme activity, inhibitor", "conditions": "5 µM", "quantity": "remaining activity", "value": "100%"}
{"Compound": "CCC(=N\\O)/C(C)=C/c1ccc(F)cc1", "assay": "cell-free assay, competition with immobilised ligand", "conditions": "1 µM", "quantity": "remaining binding", "value": "100%"}
{"Compound": "CC/C(=N\\NC(=O)NCc1cccc(O)c1)c1ccc(O)c(C)c1O", "assay": "enzyme activity, inhibitor", "conditions": "0.1 µM", "quantity": "inhibition", "value": "-1%"}
{"Compound": "CC(C)CC(=O)N1CCc2nc(-c3ccc(Br)cc3)nc(N(C)Cc3ccccc3)c2C1", "assay": "cell-free assay, competition with immobilised ligand", "conditions": "0.1 µM", "quantity": "remaining binding", "value": "100%"}
{"Compound": "CC(C)(C)c1nc(-c2cccc(NS(=O)(=O)c3c(F)cccc3F)c2F)c(-c2ccnc(N)n2)s1", "assay": "enzyme activity, inhibitor, radiometric", "conditions": "1 µM", "quantity": "remaining activity", "value": "94%"}
